Bioassay records from PubChem BioAssay.
DENV2 CPE rescue: protects cells from dengue virus 2 cytopathic effect | DENV2-infected cells, cytopathic effect rescue, plate reader | CPE inhibition, % at 9.99 µM | 1.7% of 350,000 active; in the data active means CPE inhibition above about 20%, passing the limit was not always enough; inconclusive means no clear call, values can overlap the other calls; tested in BHK-21 cells;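 further: 0% = median of neutral control wells and 100% = median of positive control wells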
PglD DTNB: PglD (C. jejuni) enzyme inhibition; purified PglD enzyme, DTNB colorimetric CoA detection; inhibition, % at 12.5 µM; 0.098% of 360,000 active; in the data active means inhibition above about 16%, passing the limit was not always enough; inconclusive means no clear call, values can overlap the other calls
FGF22 binding: binders of recombinant human FGF22 by thermal shift. Q9HCT0. AID 651658. SYPRO orange fluorescence; percent of sucrose octasulfate shift, DMSO zero. activity (Tm shift, normalised), % at 9.99 µM. 1.5% of 340,000 active;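 active means mean Tm shift, scaled 0 neutral to 100 positive control, at about 1.3% or above, every replicate too, limit read from the data; inconclusive means no clear call, values can overlap the other calls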
Target sequence (Q9HCT0 whole entry, looked up): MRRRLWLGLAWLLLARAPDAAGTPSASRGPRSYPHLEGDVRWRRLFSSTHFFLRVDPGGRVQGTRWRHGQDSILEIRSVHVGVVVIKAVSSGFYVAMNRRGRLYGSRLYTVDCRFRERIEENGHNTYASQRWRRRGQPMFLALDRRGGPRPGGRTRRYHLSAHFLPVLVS
Xi reactivation: reactivates the inactive X chromosome in mouse fibroblasts. XiGFP mouse fibroblasts, % GFP-positive cells imaging, 3 d; cells co-treated with 5-aza-dC sensitizer; scaled so ellipticine positive control = 100%. activation, % at 7.58 µM. 0.055% of 360,000 active. AID 743238;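 active means mean normalized replicate activation at least 10% and every replicate at or above 10%; inconclusive means only one of the two criteria met; inactive means mean below 10% and not all replicates reach 10%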;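 further: 0% = median of on-plate neutral control wells and 100% = ellipticine 6 µM median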
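material = 68-5-11 XiGFP fibroblast line | medium = DMEM plus 5-aza-dC sensitizer | schedule = 3 days compound exposure | benchmarks = positive control ellipticine, 6 µM final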
E-selectin induc: induces E-selectin expression in human endothelial cells | P16581 | HUVEC E-selectin immunofluorescence imaging; normalized: neutral wells 0, TNF-alpha wells 100 | activation, % at 7.58 µM | 0.37% of 260,000 active | AID 686992;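 active means mean E-selectin-positive cell signal at least 10% of the positive control, reached in at least 60% of replicates, without over 20% cell loss; inconclusive means no rule given, readout overlaps actives, possibly toxicity-flagged; inactive means the rest, including those meeting only one limit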
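Assay system: HUVEC, human umbilical vein endothelial cells / Amount: 3,000 HUVEC/well / Controls: TNF-alpha positive control, DMSO neutral control / Compound dosing: single concentration / Medium: EGM-2 over gelatin coat / Evaluation: percent E-selectin-positive cells / Signal: immunofluorescence imaging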
Statin myotox sup: suppressors of simvastatin-induced myotoxicity in C2C12 myotubes. AID 602340. rescue of ATP level, % at 7.49 µM. ATP luminescence, 48 h; scaled: DMSO 0, geranylgeraniol control 100. 0.78% of 330,000 active;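 active means mean ATP rescue above about 67%, or every replicate alone reaching that limit, limit read from the data, passing the limit was not always enough; inconclusive means no clear call, values can overlap the other calls; inactive means mean under the limit and some replicate under it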;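 further: myotubes were challenged with 10 µM simvastatin during compound exposure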
* hit, by the source's call; ? = inconclusive; · = no result shown. Shown are actives, neighbours in structure and some others; about 3.3% of the full set was active somewhere.

SMILES	DENV2 CPE rescue	PglD DTNB	FGF22 binding	Xi reactivation	E-selectin induc	Statin myotox sup
Cc1ccc(/C=N/n2nnnc2N)o1	·	-0.9	·	·	·	1.0
CS(=O)(=O)N1CCC(C(=O)Nc2ccc(F)c(Cl)c2)CC1	-5.9	-4.3	0.2	0.0	·	-0.1
CCN1CCCC1Cn1cnc2c([nH]c3ccc(Cl)cc32)c1=O (configuration not stated)	·	-1.3	·	·	·	98.7*
COCCNC(=O)CS(=O)Cc1nc(-c2ccc(Cl)cc2)oc1C (configuration not stated)	63.6*	-5.5	0.3	0.1	-0.1	-11.1
COc1cc(/C=C(/C#N)C(=O)NCc2ccccc2)cc(OC)c1OC	67.3*	1.4	0.0	0.0	·	-13.3
C[C@@H]1CCCCO[C@H](CN(C)C(=O)c2ccccc2)[C@@H](C)CN([C@@H](C)CO)C(=O)c2cc(NC(=O)Nc3cccc4ccccc34)ccc2O1	?	2.9	-0.3	1.1	-0.1	·
O=C(N/N=C/c1cccs1)c1n[nH]c2c1CCCC2	2.3	1.1	-0.1	0.3	74.6*	·
CC=Cc1ccc2n(c1=O)C[C@@H]1[C@@H](CO)[C@H](C(=O)NCC(F)(F)F)N(CC3CC3)[C@H]21 (mixture of isomers)	0.0	-1.8	0.1	0.9	-0.7	-3.2
CS(=O)(=O)N1CC2(C1)[C@H](c1ccccc1)[C@H](CO)N2CC1CC1	-3.7	·	-0.1	0.0	0.1	·
O=S(=O)(c1ccccc1)N1CCN(Cc2cccc(OCCO)c2)CC1	-2.8	0.3	-0.1	·	·	·
Cc1ccc(SCCNC(=O)c2ccccc2F)cc1	17.6	-6.7	·	0.1	·	-0.6
C[C@H]1CCCCO[C@@H](CN(C)S(=O)(=O)c2cn(C)cn2)[C@@H](C)CN([C@@H](C)CO)C(=O)c2cc(NS(=O)(=O)c3ccc(Cl)cc3)ccc2O1	47.3*	-1.8	1.0	0.0	·	·
COC(=O)c1cccc(NC(=S)Nc2cc(Cl)ccc2OC)c1	1.6	·	43.3*	0.0	1.1	·
COc1ccc(-c2ccc([C@H]3[C@H]4CN(S(=O)(=O)c5cccs5)CCCCN4[C@H]3CO)cc2)cc1	-10.3	-2.6	0.1	0.2	-0.1	·
CNC[C@H]1Oc2ccc(N)cc2C(=O)N([C@@H](C)CO)C[C@@H]1C	-4.5	4.2	-0.3	-1.1	0.1	-4.6
CCc1ccccc1NC(=O)CCN1C(=O)c2ccccc2C1=O	·	-1.7	·	·	·	132.8*
CCCCNC(=O)c1cc2c(C)cc(C)cc2[nH]1	57.1*	·	0.0	0.5	21.3	·
COc1ccc2c3c(n(C)c2c1)[C@H](CO)N(CC1CC1)CC31CCN(C(=O)c2ccc(F)cc2)CC1	5.0	·	0.1	0.8	-0.5	·
C[C@H]1CCCCO[C@@H](CN(C)C(=O)NC2CCCCC2)[C@@H](C)CN([C@@H](C)CO)C(=O)c2cc(NC(=O)c3ccncc3)ccc2O1	13.2	-2.3	0.6	-0.1	-0.2	·
CS(=O)(=O)N1CCC(C(=O)NCc2ccccc2)CC1	-2.1	·	43.7*	0.4	·	·
Cc1cc(C)c2cc(C(=O)Nc3ccc(C)c(F)c3)[nH]c2c1	-4.9	-1.6	0.0	0.0	0.8	-3.9
Clc1cccc(Cl)c1CSc1nnc(-c2ccncc2)s1	70.1*	·	0.5	0.0	0.2	34.0
CCC/C(C#CCCN1C(=O)c2ccccc2C1=O)=C1/c2ccccc2C(=O)N1c1ccccc1	78.7*	-0.6	-0.4	0.0	0.1	8.1
COc1ccc(CC(=O)Oc2ccc(C)cc2C)cc1	5.5	-4.9	0.0	0.0	-0.3	10.9
CCN(CC)c1ccc(CNc2nc3ccccc3n2C)cc1	-2.3	·	42.9*	0.0	0.2	·
SMILES	DENV2 CPE rescue	PglD DTNB	FGF22 binding	Xi reactivation	E-selectin induc	Statin myotox sup
C[C@@H]1CN([C@@H](C)CO)C(=O)c2cc(-c3cccnc3)cnc2O[C@@H]1CN(C)C(=O)Cc1cccnc1	-6.1	-5.9	0.4	-1.0	-0.2	-7.8
C[C@@H]1CN([C@H](C)CO)C(=O)c2cccc(NC(=O)Nc3ccccc3)c2O[C@H]1CN(C)C(=O)Nc1ccc(F)cc1	-5.6	-2.9	-0.3	-0.4	0.7	7.1
C[C@H]1CN([C@@H](C)CO)C(=O)c2cc(NS(=O)(=O)c3ccc(Cl)cc3)ccc2O[C@@H]1CN(C)S(=O)(=O)c1cccs1	39.2*	2.4	-0.3	-0.1	0.0	-6.1
O=C(N/C(=C/c1cccs1)C(=O)N1CCOCC1)c1ccccc1	?	·	44.0*	0.0	·	·
CC(C)NS(=O)(=O)c1ccc(OCC(=O)Nc2cccc(F)c2)cc1	-7.0	0.0	43.3*	0.4	0.6	-8.4
CCN(CC(=O)Nc1ccc(NC(C)=O)cc1)C(=O)/C=C/c1ccccc1	8.1	0.5	-0.2	0.1	-0.8	1.1
FC(F)(F)c1cccc(NC(=S)N2CCN(c3ccccn3)CC2)c1	-10.6	·	43.6*	0.1	·	·
Cc1cc(C(=O)CN2CCCC2)c(C)n1-c1ccc(Cl)cc1	-0.1	2.8	0.7	0.0	0.0	3.9
O=S(=O)(c1cnc(Cl)c(Cl)c1)N1CCc2ccccc21	56.6*	-3.5	-0.2	0.1	·	8.4
COc1ccc(C2CC(=O)C(C=NCCN3CCOCC3)=C(O)C2)cc1 (configuration not stated)	·	0.2	·	·	·	125.9*
CCOc1ncccc1C(=O)Nc1nnc(C2CC2)s1	0.5	·	43.9*	0.1	·	·
CNC[C@@H]1Oc2c(NS(=O)(=O)c3ccc(C)cc3)cccc2C(=O)N([C@H](C)CO)C[C@@H]1C	12.3	3.7	0.1	-0.7	-0.1	1.8
Cc1cccc(-c2ncc(CN3CCN(C4CCCC4)C(CCO)C3)cn2)c1 (configuration not stated)	5.1	·	0.3	0.0	·	7.8
O=C(NCCN1CCOCC1)[C@]1(Cc2ccccc2)N=C(c2ccc(OCCCO)cc2)O[C@@H]1c1ccccc1	0.4	2.1	0.0	·	·	·
